Experimental data from ChEMBL document CHEMBL1629520, “Synthesis and optimization of antitubercular activities in a series of 4-(aryloxy)phenyl cyclopropyl methanols” (Eur J Med Chem, 2010).
Converted amounts (≈) assume the structure as drawn.

Legend:
[1] = system: Mycobacterium tuberculosis; experiment: Antitubercular activity against drug-susceptible Mycobacterium tuberculosis clinical isolate1 after 30 days by agar microdilution method; assay type: functional
[2] = system: Mycobacterium tuberculosis; experiment: Antitubercular activity against Mycobacterium tuberculosis H37Rv infected in swiss mouse assessed as increase mouse survival at 100 mg/kg, po qd for 28 days measured on day 40 relative to control; assay type: functional
Method in brief: (§1)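 Outbred female Swiss mice (18–20 g) infected i.v. via lateral vein with 10⁷ CFU H37Rv; groups of 10 formed next day. Test compound given as aqueous suspension at 100 mg/kg, INH at 25 mg/kg; placebo given to infected controls. All dosing oral, daily for 28 days. Mean survival time and % survivors scored at days 30 and 40; lung bacillary load per g determined on day 30.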

[3] = system: Mycobacterium tuberculosis; experiment: Antitubercular activity against Mycobacterium tuberculosis H37Rv infected in swiss mouse assessed as increase in mean survival time at 100 mg/kg, po qd for 28 days measured on day 30; assay type: functional; method in brief: as §1
[4] = Chemical stability of the compound in HCl at […] assessed as compound remaining after 3 hrs by HPLC analysis; assay type: physicochemical; conditions: HCl solution; read-out: Stability
Method in brief: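 Compound held in 0.1N HCl (gastric pH) at ambient temperature for up to 3 h and analysed by HPLC on a CN column (250 mm × 4 mm, 5 µm) at 25 ± 3 °C with PDA detection. Intact parent was followed by its peak, and degradation products by their retention times.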

[5] = system: Mycobacterium tuberculosis; experiment: Antitubercular activity against Mycobacterium tuberculosis H37Rv infected in swiss mouse assessed as increase in mean survival time at 100 mg/kg, po qd for 28 days measured on day 40; assay type: functional; method in brief: as §1
[6] = system: Mycobacterium tuberculosis; experiment: Antitubercular activity against drug-susceptible Mycobacterium tuberculosis clinical isolate2 after 30 days by agar microdilution method; assay type: functional
[7] = system: Mycobacterium tuberculosis; experiment: Antitubercular activity against Mycobacterium tuberculosis H37Rv infected in swiss mouse assessed as decrease in bacilli load in lungs at 100 mg/kg, po qd for 28 days measured on day 30; assay type: functional; method in brief: as §1
[8] = Selectivity index, ratio of IC50 for mouse BMDM to MIC for Mycobacterium tuberculosis H37Rv; assay type: functional
Method in brief: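 Bone-marrow cells flushed with DMEM containing 10% FBS, 15% L-929 conditioned supernatant and non-essential amino acids. Seeded at 10⁵/well and grown 5 days, medium changed every 3rd day. Compounds added in antibiotic-free FBS-DMEM for 48 h. MTS added for 2 h, A490 read, DMSO wells taken as 100%. IC50 divided by H37Rv MIC.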

[9] = Cytotoxicity against mouse BMDM after 48 hrs by MTS assay; assay type: cell-based
Method in brief: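 Mouse bone-marrow cells were flushed into DMEM with 10% FBS, 15% L-929 conditioned supernatant and non-essential amino acids. They were plated at 10⁵/well and cultured 5 days at 37 °C, 5% CO₂, with medium changed every 3rd day. Graded compound concentrations were added in antibiotic-free FBS-DMEM for 48 h. MTS was added for 2 h and A490 read, with DMSO wells taken as 100% survival.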

[10] = Selectivity index, ratio of IC50 for african green monkey Vero cells to MIC for Mycobacterium tuberculosis H37Rv; assay type: functional
Method in brief: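 Vero cells seeded at 10,000/well in DMEM with antibiotics and 10% FBS, allowed to adhere overnight (37 °C, 5% CO₂). […] MTS added for 2 h, absorbance read at 490 nm, with DMSO wells taken as 100% survival. IC50 divided by H37Rv agar MIC.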

[11] = system: Mycobacterium tuberculosis; experiment: Antitubercular activity against Mycobacterium tuberculosis H37Rv after 30 days by agar microdilution method; assay type: functional
Method in brief: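 Compound dissolved in DMSO; two-fold dilutions added to Middlebrook 7H10 with OADC in slanted tubes, preincubated 24 h at 37 °C. Tubes then streaked with 5 × 10⁵ bacilli of H37Rv harvested from L–J culture into 0.85% saline with 0.05% Tween-80. Incubated 30 days at 37 °C. MIC is the lowest concentration giving complete inhibition of colonies, judged against drug-free control tubes.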

[12] = system: Mycobacterium tuberculosis; experiment: Antitubercular activity against Mycobacterium tuberculosis H37Rv infected in swiss mouse assessed as increase mouse survival at 100 mg/kg, po qd for 28 days measured on day 30 relative to control; assay type: functional; method in brief: as §1
[13] = system: Vero; experiment: Cytotoxicity against african green monkey Vero cells after 24 hrs by MTS assay; assay type: cell-based; conditions: Chlorocebus sabaeus
Method in brief: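 Vero cells were seeded at 10,000/well in DMEM with antibiotics and 10% FBS and left to adhere overnight at 37 °C, 5% CO₂. […] MTS was then added for 2 h and A490 read, with DMSO wells taken as 100% survival.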

[14] = system: Mycobacterium tuberculosis; experiment: Antitubercular activity against Mycobacterium tuberculosis H37Rv infected in mouse BMDM assessed as reduction in intracellular CFU at 5 times MIC after 4 weeks relative to control; assay type: functional; set-up: scale not given: the % may be the effect or the level left
Method in brief: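 Murine bone-marrow macrophages cultured 5 days, then infected 3 h with 5 × 10⁶ H37Rv in antibiotic-free DMEM/10% FBS. Extracellular bacteria washed off, and compound added at 5× MIC. After 4 days at 37 °C, 5% CO₂, cells lysed with 0.1% saponin. Lysates serially diluted in saline and plated on 7H11; colonies counted after 4 weeks at 37 °C.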

[15] = system: Mycobacterium tuberculosis; experiment: Antitubercular activity against Mycobacterium tuberculosis H37Rv infected in swiss mouse assessed as increase mouse survival at 25 mg/kg, po qd for 28 days measured on day 30 relative to control; assay type: functional; method in brief: as §1
[16] = system: Mycobacterium tuberculosis; experiment: Antitubercular activity against Mycobacterium tuberculosis H37Rv infected in swiss mouse assessed as increase in mean survival time at 25 mg/kg, po qd for 28 days measured on day 40; assay type: functional; method in brief: as §1
[17] = system: Mycobacterium tuberculosis; experiment: Antitubercular activity against Mycobacterium tuberculosis H37Rv infected in swiss mouse assessed as increase mouse survival at 25 mg/kg, po qd for 28 days measured on day 40 relative to control; assay type: functional; method in brief: as §1
[18] = system: Mycobacterium tuberculosis; experiment: Antitubercular activity against Mycobacterium tuberculosis H37Rv infected in swiss mouse assessed as increase in mean survival time at 25 mg/kg, po qd for 28 days measured on day 30 relative to control; assay type: functional; method in brief: as §1

In the case of `OC(c1ccc(OCc2ccc(OCCN3CCCCC3)cc2)cc1)C1CC1` (stereo not drawn), the MIC [1] is reported as over 12.5 µg/mL, the survival at 100 mg/kg [2] is reported as 25% and the MST [3] is reported as 27.5. For the same compound, the remaining at 3 h [4] was under 70%, the MST [5] was 31.62 and the MIC [6] was over 12.5 µg/mL. For the same compound, the Activity [7] was 9 ×10⁷ /g, the Selectivity Index [8] was over 10 and the IC50 [9] was over 50 µg/mL. The “Selectivity Index” value [10] was over 10, the MIC [11] was 3.12 µg/mL (≈ 8.18 µM) and the survival at 100 mg/kg [12] was 50%. It also gave an IC50 [13] of over 50 µg/mL and an Activity [14] of 98%.
Compound `COc1cc(COc2ccc(C(O)C3CC3)cc2)ccc1OCCN1CCCCC1` (stereo not drawn) has an MIC [11] of 6.25 µg/mL (≈ 15.2 µM).
Compound `COc1cc(COc2ccc(C(=O)C3CC3)cc2)cc(OC)c1OC` has an MIC [11] of over 12.5 µg/mL.
In the case of `OC(c1ccc(OCc2ccc(OCCN3CCOCC3)cc2)cc1)C1CC1` (stereo not drawn), the Selectivity Index [8] is reported as over 10, the IC50 [9] is reported as over 50 µg/mL and the “Selectivity Index” value [10] is reported as over 10. The MIC [11] was 3.12 µg/mL (≈ 8.14 µM), the IC50 [13] was over 50 µg/mL and the Activity [14] was 89%.
Work on `CN(C)CCOc1ccc(COc2ccc(C(=O)C3CC3)cc2)cc1` yielded an MIC [11] of over 12.5 µg/mL.
With `O=C(c1ccc(OCc2cccc(Br)c2)cc1)C1CC1` the MIC [11] was 12.5 µg/mL (≈ 37.7 µM).
Work on `O=C(c1ccc(OCc2ccc(Br)cc2)cc1)C1CC1` yielded an MIC [11] of 6.25 µg/mL (≈ 18.9 µM).
For `NNC(=O)c1ccncc1` [ISONIAZID], the survival at 25 mg/kg [15] was 100%, the MST [16] was 40 and the survival at 25 mg/kg [17] was 100%. It also gave an MST [18] of 30.
Work on `COc1cc(COc2ccc(C(=O)C3CC3)cc2)ccc1OCCN(C(C)C)C(C)C` yielded an MIC [11] of over 12.5 µg/mL.
Compound `CN(C)CCOc1ccc(COc2ccc(C(O)C3CC3)cc2)cc1` (stereo not drawn) has an MST [3] of 12.85, a Selectivity Index [8] of over 10 and an IC50 [9] of over 50 µg/mL. For the same compound, the “Selectivity Index” value [10] was over 10, the MIC [11] was 3.12 µg/mL (≈ 9.14 µM) and the IC50 [13] was over 50 µg/mL. For the same compound, the Activity [14] was 80%.
Compound `CCCCN(CCCC)CCOc1ccc(C(O)C2CC2)cc1` (stereo not drawn) has an MIC [11] of 12.5 µg/mL (≈ 39.1 µM).
`COc1cc(COc2ccc(C(=O)C3CC3)cc2)ccc1OCCN1CCCCC1` gave an MIC [11] of over 12.5 µg/mL.
For `COc1cc(COc2ccc(C(O)C3CC3)cc2)ccc1OCCN(C(C)C)C(C)C` (stereo not drawn), the MIC [11] was over 12.5 µg/mL.
With `COc1cc(COc2ccc(C(O)C3CC3)cc2)ccc1OCCN1CCOCC1` (stereo not drawn) the MIC [11] was 12.5 µg/mL (≈ 30.2 µM).
Compound `OC(c1ccc(OCc2ccc(Br)cc2)cc1)C1CC1` (stereo not drawn) has an MST [3] of 23.37, an MIC [11] of 6.25 µg/mL (≈ 18.8 µM) and an Activity [14] of 88%.
`O=C(c1ccc(OCc2cccc([N+](=O)[O-])c2)cc1)C1CC1` showed an MIC [11] of 6.25 µg/mL (≈ 21 µM).
With `COc1cc(COc2ccc(C(O)C3CC3)cc2)cc(OC)c1OC` (stereo not drawn) the MIC [11] was 12.5 µg/mL (≈ 36.3 µM).
Work on `OC(c1ccc(OCc2cccc(Br)c2)cc1)C1CC1` (stereo not drawn) yielded an MIC [11] of 12.5 µg/mL (≈ 37.5 µM).
In the case of `O=C(c1ccc(OCc2ccc(OCCN3CCCCC3)cc2)cc1)C1CC1`, the MIC [11] is reported as 12.5 µg/mL (≈ 32.9 µM).
Compound `O=C(c1ccc(OCc2ccc(OCCN3CCOCC3)cc2)cc1)C1CC1` has an MIC [11] of 6.25 µg/mL (≈ 16.4 µM).
With `O=C(c1ccc(OCc2ccc(OCc3ccccc3)cc2)cc1)C1CC1` the Selectivity Index [8] was over 10, the IC50 [9] was over 50 µg/mL and the “Selectivity Index” value [10] was over 10. The MIC [11] was 1.56 µg/mL (≈ 4.35 µM), the IC50 [13] was over 50 µg/mL and the Activity [14] was 0%.
Work on `O=C(c1ccc(OCc2cccc(OCCN3CCCCC3)c2)cc1)C1CC1` yielded an MIC [11] of 12.5 µg/mL (≈ 32.9 µM).
In the case of `CC(C)N(CCOc1ccc(COc2ccc(C(=O)C3CC3)cc2)cc1)C(C)C`, the MIC [11] is reported as 12.5 µg/mL (≈ 31.6 µM).
With `CCCCN(CCCC)CCOc1ccc(C(=O)C2CC2)cc1` the MIC [11] was over 12.5 µg/mL.
With `OC(c1ccc(OCc2ccc(OCc3ccccc3)cc2)cc1)C1CC1` (stereo not drawn) the Selectivity Index [8] was over 10, the IC50 [9] was over 50 µg/mL and the “Selectivity Index” value [10] was over 10. The MIC [11] was 3.12 µg/mL (≈ 8.66 µM), the IC50 [13] was over 50 µg/mL and the Activity [14] was 54%.
`OC(c1ccc(OCc2cccc(OCCN3CCCCC3)c2)cc1)C1CC1` (stereo not drawn) gave an MIC [11] of 6.25 µg/mL (≈ 16.4 µM).
In the case of `O=[N+]([O-])c1cccc(COc2ccc(C(O)C3CC3)cc2)c1` (stereo not drawn), the MIC [11] is reported as 6.25 µg/mL (≈ 20.9 µM).
Work on `COc1cc(COc2ccc(C(=O)C3CC3)cc2)ccc1OCCN1CCOCC1` yielded an MIC [11] of 6.25 µg/mL (≈ 15.2 µM).
`CC(C)N(CCOc1ccc(COc2ccc(C(O)C3CC3)cc2)cc1)C(C)C` (stereo not drawn) gave an MIC [11] of 12.5 µg/mL (≈ 31.4 µM).
